IDE inh = human IDE inhibitors in live cells, primary screen, fluorescence polarization, HEK cells, FAbetaB substrate; Insulin-degrading enzyme (Homo sapiens), P14735; FAbetaB cleavage; inhibition, % at 5.59 µM; 320,000 compounds, 0.41% hits;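 active = percent inhibition above the average of all tested compounds plus 3 SD, set per screening campaign, cut at about 16% in these data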;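 also: IDE supplied by intact live HEK cells; FP after avidin binding of uncleaved biotin substrate so inhibition keeps polarization high; 0% = DMSO wells and 100% = 60 µM reference IDE inhibitor Ii1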
PREPL inhibitor = PREPL enzyme inhibitors, primary screen, biochemical, fluorescence polarization; Prolyl endopeptidase-like (Homo sapiens), Q4J6C6; recombinant PREPL, fluorescence polarization activity-based probe; inhibition, % at 5.96 µM; 320,000 compounds, 0.68% hits; AID 2751, 2010;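 also: 0% = enzyme with DMSO and 100% = wells lacking enzyme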
Target sequence (Q4J6C6 whole entry, looked up): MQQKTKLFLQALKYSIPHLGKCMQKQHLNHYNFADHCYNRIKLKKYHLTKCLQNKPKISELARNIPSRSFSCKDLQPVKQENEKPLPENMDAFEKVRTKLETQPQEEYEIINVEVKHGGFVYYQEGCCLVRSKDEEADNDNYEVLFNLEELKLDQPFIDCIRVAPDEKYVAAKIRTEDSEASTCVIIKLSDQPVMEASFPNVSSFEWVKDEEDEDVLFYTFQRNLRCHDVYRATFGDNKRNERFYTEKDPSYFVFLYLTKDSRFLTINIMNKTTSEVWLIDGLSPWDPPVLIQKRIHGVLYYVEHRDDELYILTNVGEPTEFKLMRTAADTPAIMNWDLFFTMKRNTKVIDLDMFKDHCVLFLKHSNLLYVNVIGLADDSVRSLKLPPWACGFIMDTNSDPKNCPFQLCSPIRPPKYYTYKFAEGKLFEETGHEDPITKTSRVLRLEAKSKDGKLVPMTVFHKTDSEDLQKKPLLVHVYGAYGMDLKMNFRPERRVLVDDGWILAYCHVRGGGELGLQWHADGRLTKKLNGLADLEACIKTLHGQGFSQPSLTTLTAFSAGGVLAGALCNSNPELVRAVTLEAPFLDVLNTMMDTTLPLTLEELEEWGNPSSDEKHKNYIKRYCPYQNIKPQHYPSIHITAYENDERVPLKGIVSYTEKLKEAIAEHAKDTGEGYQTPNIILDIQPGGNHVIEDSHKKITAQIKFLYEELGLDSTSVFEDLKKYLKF
ARFGAP1 inhibitor = inhibitors of rat ARFGAP1 GAP activity, primary screen, biochemical, fluorescence polarization, GDP tracer; inhibition, % at 16.5 µM; Arfgap1-stimulated ARF1 GTP hydrolysis, GDP FP detection; 360,000 compounds, 0.26% hits; AID 651572, 2012;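 active = inhibition above a per-plate limit, mean inhibition of low control wells plus 3 SD, cut at about 25% in these data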;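 also: 0% = DMSO wells with enzyme and 100% = wells lacking Arfgap1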
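Assay system: Rat Arfgap1 GAP domain (His6, aa 1-136), purified enzyme | Buffer or medium: HEPES 25 mM pH 7.5, NaCl 150 mM, MgCl2, DTT | Schedule: GTP hydrolysis reaction 2 h at 25 °C | Signal: FP of antibody-bound GDP Alexa 633 tracer, ex 620/em 688 nm | Measure: Percent inhibition of Arfgap1-stimulated GTP hydrolysis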
IDE cell activ = human IDE activators in live cells, primary screen, fluorescence polarization, HEK cells, FAbeta-B substrate; Insulin-degrading enzyme (Homo sapiens), P14735; 340,000 compounds, 0.073% hits; FAbeta-B cleavage; 0% vehicle, 100% cell-free pure enzyme wells; activation, % at 5.96 µM;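 active = activation above the mean of all tested compounds plus 3 SD, set per screening campaign, cut at about 17% in these data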
ASAP1 GAP inh = inhibitors of human ASAP1 ArfGAP activity, primary screen, biochemical, fluorescence polarization | AID 624377, 2012 | 360,000 compounds, 0.19% hits | ASAP1-stimulated ARF1 GTP hydrolysis, GDP FP detection | inhibition, % at 16.5 µM; in the data active = inhibition above about 25%;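 also: 0% = vehicle with enzyme and substrate and 100% = no enzyme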
PREPL inh cf = human PREPL enzyme inhibitors, confirmation, biochemical, fluorescence polarization | inhibition, % at 5.96 µM | AID 2803, 2010 | 2,000 compounds, 67% hits | recombinant PREPL, fluorescence polarization activity probe | shares compounds with PREPL inhibitor;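 also: 0% = protein with DMSO and 100% = wells lacking protein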
* marks the source's active call; other numbers are inactive results; / = no result given. Rows were chosen to be rich in hits. Some 1.2% of all compounds tested hit in one or more screens of this group. Rule as the data show it, unless noted: active = inhibition above about 43%; inactive = the rest.

SMILES	IDE inh	PREPL inhibitor	ARFGAP1 inhibitor	IDE cell activ	ASAP1 GAP inh	PREPL inh cf
Cc1ccccc1C(=O)N(C)[C@H]1C[C@H]2c3[nH]c4c(-c5ccc6c(c5)OCO6)cccc4c3CCN2C(=O)[C@H]1[C@H](C)O	/	/	-14.9	/	3.6	/
CN(C)c1cc2c(cc1NS(=O)(=O)c1ccccc1)n(C)c(=O)n2C	-0.4	-3.6	2.6	2.3	-2.0	/
Cc1ccc(C(=O)Oc2coc(CSc3nnc(NC(=O)c4cccs4)s3)cc2=O)cc1	3.2	76.0*	11.5	3.4	1.4	85.4*
Cc1ccc(NC2CNC(=O)NC2=O)cc1C (configuration not stated)	/	/	4.9	0.5	9.2	/
O=C(N/N=C/c1cc(Br)cc(Br)c1O)c1cccc(N2CCCC2=O)c1	0.2	-2.1	-4.7	4.7	2.8	/
COc1ccc(-c2cc(C)no2)cc1S(=O)(=O)N(C)c1ccc(C)cc1	-4.7	-2.2	-9.8	-10.5	4.1	/
O=C(O)c1ccccc1NS(=O)(=O)c1ccc(NN=Cc2ccc(F)cc2)c([N+](=O)[O-])c1	-2.2	43.6*	/	5.4	/	36.7
O=C(NCCc1c[nH]c2ccccc12)OCCCCOC(=O)NCCc1c[nH]c2ccccc12	4.8	61.3*	18.9	3.2	11.0	29.9
Cc1ccn2c(Nc3ccc4c(c3)OCO4)c(-c3ccccn3)nc2c1	0.1	77.5*	-10.5	4.9	-2.6	66.7*
COc1cccc(CNC(=O)[C@H]2CCCN2C(=O)[C@H]2CCCN2C(=O)c2cccc(F)c2)c1	/	/	-6.4	/	-9.9	/
O=C(O)[C@H]1CCCC[C@H]1C(=O)Nc1ccc(Nc2ccccc2)cc1	2.6	93.0*	-0.2	-1.3	-8.9	8.2
COc1cc2nc(Nc3ccc(C)c(C)c3)nc(N)c2cc1OC	-0.6	52.0*	1.8	-1.1	13.7	51.2*
Cc1cc(Br)c2nc(-c3cccc(Br)c3)c(Cc3cccc(Cl)c3)n2c1	/	/	-0.5	/	9.3	/
COc1cc(NC(=O)C[n+]2ccc(C(=O)c3ccccc3)cc2)cc(OC)c1	-1.3	49.2*	0.3	7.6	-5.8	34.2
Cn1c(NC(=O)C[n+]2cc(-c3ccc(Cl)cc3)n3c2CCC3)cc(=O)n(C)c1=O	5.6	43.1*	1.8	-1.7	10.1	45.5*
O=C(Cc1ccc(Cl)c(Cl)c1)Nc1ccc(S(=O)(=O)Nc2ncccn2)cc1	-2.5	6.1	3.7	1.6	11.2	/
CC#CCN(Cc1ccco1)C(=O)c1ccc(OC2CCN(Cc3ccccn3)CC2)cc1	-0.2	48.8*	8.6	-0.3	6.2	13.3
COc1cc(/C=C2/C(=O)NN(c3ccc(Cl)c(Cl)c3)C2=O)cc([N+](=O)[O-])c1O	2.5	53.4*	-9.9	-0.1	-10.7	19.6
O=C(O)c1ccc(/C=N/Nc2ccc(S(=O)(=O)N3CCCC3)cc2[N+](=O)[O-])cc1	4.2	12.5	-1.5	4.7	-6.4	/
O=C(O)CCC(=O)N1CCN(c2ccccn2)CC1	6.0	44.5*	7.7	2.1	-2.9	2.9
Cc1nnc(SCC(=O)NCc2cccs2)n1-c1ccccc1	3.4	2.6	-6.8	2.0	8.1	/
O=C(CSc1ccc(Cl)cc1)Nc1ccc(N2CCN(C(=O)c3ccco3)CC2)cc1	5.8	48.0*	11.9	1.6	1.2	48.6*
Nc1ccc2nc(CCCCCCCCc3nc4ccc(N)cc4[nH]3)[nH]c2c1	-1.1	70.4*	-4.0	6.6	-0.6	23.5
CC(C)COC(=O)N(C)C[C@H]1OCc2cnnn2CCCC(=O)N([C@H](C)CO)C[C@@H]1C	/	/	1.5	/	2.4	/
Cc1ccc2[nH]cc(/C=C/c3cc[n+](C)cc3)c2c1	/	/	3.7	-15.3	-7.8	/
SMILES	IDE inh	PREPL inhibitor	ARFGAP1 inhibitor	IDE cell activ	ASAP1 GAP inh	PREPL inh cf
CCOCCCNc1nc2c(C)cccn2c(=O)c1/C=C1\SC(=S)N(CC(C)C)C1=O	4.6	-10.8	6.8	-1.1	3.2	/
COC(=O)[C@]12C[C@H](CC(=O)NCc3cccc(C(F)(F)F)c3)C(=O)N(Cc3ccccc3)C1=C[C@H](C(C)(C)C)O[C@@H]2C	/	/	-1.5	/	-2.5	/
COc1cccc(C(=O)N/N=C/c2cn[nH]c2-c2ccc(OC)cc2OC)c1	7.7	-10.8	13.9	-2.0	3.4	/
CCN1/C(=C\c2ccc3cc(C)ccc3[n+]2CC)Sc2cc(C)c(C)cc21	/	/	10.5	-169.5	10.0	/
O=C(COc1ccccc1[N+](=O)[O-])Nc1ccc(NC(=O)c2cc3ccccc3o2)cc1	4.8	3.1	5.7	4.6	0.7	/
Cc1ccc(Nc2c(-c3ccccn3)nc3ccc(C)cn23)cc1	1.6	63.0*	-2.1	-0.5	-11.3	68.7*
O=C(O)c1ccccc1NS(=O)(=O)c1ccc(NN=Cc2cccc(Cl)c2)c([N+](=O)[O-])c1	-0.1	53.4*	-5.7	10.5	-10.8	44.7*
Oc1ccc(/C=N/Nc2ccnc3cc(Cl)ccc23)cc1O	2.5	54.5*	6.1	-8.5	-14.5	35.6
O=C(COc1ccc(Cl)cc1)Nc1cc2c3c(c1)CC(=O)N3CCC2	1.1	46.5*	-8.0	-4.0	-1.7	34.9
NC(=O)CC(NC(=O)OCc1ccccc1)C(=O)O (configuration not stated)	0.5	8.6	2.2	2.4	17.4	/
CC(=O)Nc1ccc(NC(=O)CCc2nc3ccccc3c(=O)[nH]2)cc1	-2.3	-5.1	1.0	-2.8	-6.5	/
COc1ccc(-n2c(N)c(C(=O)Nc3c(C)n(C)n(-c4ccccc4)c3=O)c3nc4ccccc4nc32)cc1	5.6	-0.8	6.1	0.6	18.4	/
COc1ccc2cc(C(=O)C3CCCN(C(=O)C4=NN(C)C(=O)CC4)C3)ccc2c1 (configuration not stated)	-1.1	43.5*	11.1	-2.7	-3.1	31.6
C#CCOCCOCCOCCNc1nc(N2CCN(C(=O)CCCCCCCCCCNC(=O)Cn3cc(CCCCCN)nn3)CC2)nc(N2CCN(C(=O)CCCCCCCCCCNC(=O)Cn3cc(CCCCCN)nn3)CC2)n1	-1.9	63.6*	/	6.4	/	62.3*
O=C(Nc1ccc2c(c1)OCCO2)c1cccc2nc3ccccc3nc12	3.6	48.8*	8.8	3.1	4.7	60.1*
CSc1ccc(-c2nc3cnccn3c2Nc2ccc3c(c2)OCO3)cc1	6.5	50.4*	/	5.4	/	47.5*

Screening data deposited in PubChem by The Scripps Research Institute Molecular Screening Center.
